Data as given in ChEMBL document CHEMBL4627266, “Design and biological evaluation of a novel type of potential multi-targeting antimicrobial sulfanilamide hybrids in combination of pyrimidine and azoles” (Bioorg Med Chem Lett, 2020).
≈ marks a conversion by molar mass, not a printed value.

These compounds were tested on Enterococcus faecalis (assay: Antibacterial activity against Enterococcus faecalis by two fold serial microbroth dilution method).
Assay type: functional
Method in brief: (§1)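 Two-fold serial dilution in microdilution plates (micro broth dilution) following CLSI. Panel includes clinical drug-resistant isolates and ATCC reference strains. Clinical drugs were run as positive controls.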
`Nc1ccc(S(=O)(=O)Nc2nccc(-n3cncn3)n2)cc1` showed an MIC of 256 mg/L (≈ 807 µM). With `Cc1ccc2c(ccn2-c2ccnc(NS(=O)(=O)c3ccc(N)cc3)n2)c1` the MIC was 8 mg/L (≈ 21.1 µM). With `CCCc1nccn1-c1ccnc(NS(=O)(=O)c2ccc(N)cc2)n1` the MIC was 64 mg/L (≈ 179 µM). With `Cc1nccn1-c1ccnc(NS(=O)(=O)c2ccc(N)cc2)n1` the MIC was 128 mg/L (≈ 387 µM).

Each compound was assayed on Candida tropicalis (assay: Antifungal activity against Candida tropicalis by two fold serial microbroth dilution method).
Assay type: functional
Method in brief: (§2)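 Antifungal MIC by two-fold serial dilution following CLSI, with a clinical drug as positive control. Panel includes clinical drug-resistant fungal isolates.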
For `Cc1ccc2c(ccn2-c2ccnc(NS(=O)(=O)c3ccc(N)cc3)n2)c1`, the MIC was 2 to 8 mg/L (≈ 5.27 to 21.1 µM).

These compounds were tested on Staphylococcus aureus (assay: Antibacterial activity against Staphylococcus aureus ATCC 25923 by two fold serial microbroth dilution method).
Assay type: functional
Method in brief: as §1
With `Nc1ccc(S(=O)(=O)Nc2nccc(-n3cncn3)n2)cc1` the MIC was 256 mg/L (≈ 807 µM). Compound `Cc1ccc2c(ccn2-c2ccnc(NS(=O)(=O)c3ccc(N)cc3)n2)c1` has an MIC of 4 mg/L (≈ 10.5 µM). In the case of `CCCc1nccn1-c1ccnc(NS(=O)(=O)c2ccc(N)cc2)n1`, the MIC is reported as 64 mg/L (≈ 179 µM). In the case of `Cc1nccn1-c1ccnc(NS(=O)(=O)c2ccc(N)cc2)n1`, the MIC is reported as 256 mg/L (≈ 775 µM).

The compounds below were run on Candida albicans (assay: Antifungal activity against Candida albicans by two fold serial microbroth dilution method).
Assay type: functional
Method in brief: as §2
With `Nc1ccc(S(=O)(=O)Nc2nccc(-n3cncn3)n2)cc1` the MIC was 8 mg/L (≈ 25.2 µM). In the case of `Cc1ccc2c(ccn2-c2ccnc(NS(=O)(=O)c3ccc(N)cc3)n2)c1`, the MIC is reported as 2 to 8 mg/L (≈ 5.27 to 21.1 µM).

These compounds were tested on Pseudomonas aeruginosa (assay: Antibacterial activity against Pseudomonas aeruginosa by two fold serial microbroth dilution method).
Assay type: functional
Method in brief: as §1
In the case of `Nc1ccc(S(=O)(=O)Nc2nccc(-n3cncn3)n2)cc1`, the MIC is reported as 4 mg/L (≈ 12.6 µM). Compound `Cc1ccc2c(ccn2-c2ccnc(NS(=O)(=O)c3ccc(N)cc3)n2)c1` has an MIC of 4 mg/L (≈ 10.5 µM). In the case of `CCCc1nccn1-c1ccnc(NS(=O)(=O)c2ccc(N)cc2)n1`, the MIC is reported as 128 mg/L (≈ 357 µM). `Cc1nccn1-c1ccnc(NS(=O)(=O)c2ccc(N)cc2)n1` gave an MIC of 128 mg/L (≈ 387 µM).

What follows are compounds tested on Klebsiella pneumoniae (assay: Antibacterial activity against Klebsiella pneumoniae by two fold serial microbroth dilution method).
Assay type: functional
Method in brief: as §1
With `Nc1ccc(S(=O)(=O)Nc2nccc(-n3cncn3)n2)cc1` the MIC was 32 mg/L (≈ 101 µM). Compound `Cc1ccc2c(ccn2-c2ccnc(NS(=O)(=O)c3ccc(N)cc3)n2)c1` has an MIC of 8 mg/L (≈ 21.1 µM). Work on `CCCc1nccn1-c1ccnc(NS(=O)(=O)c2ccc(N)cc2)n1` yielded an MIC of 64 mg/L (≈ 179 µM). Work on `Cc1nccn1-c1ccnc(NS(=O)(=O)c2ccc(N)cc2)n1` yielded an MIC of 512 mg/L (≈ 1550 µM).

The compounds below were run on Escherichia coli (assay: Antibacterial activity against Escherichia coli by two fold serial microbroth dilution method).
Assay type: functional
Method in brief: as §1
For `Nc1ccc(S(=O)(=O)Nc2nccc(-n3cncn3)n2)cc1`, the MIC was 128 mg/L (≈ 403 µM). Compound `Cc1ccc2c(ccn2-c2ccnc(NS(=O)(=O)c3ccc(N)cc3)n2)c1` has an MIC of 8 mg/L (≈ 21.1 µM). Compound `CCCc1nccn1-c1ccnc(NS(=O)(=O)c2ccc(N)cc2)n1` has an MIC of 16 mg/L (≈ 44.6 µM). Work on `Cc1nccn1-c1ccnc(NS(=O)(=O)c2ccc(N)cc2)n1` yielded an MIC of 128 mg/L (≈ 387 µM).

What follows are compounds tested on Staphylococcus aureus (assay: Antibacterial activity against Staphylococcus aureus by two fold serial microbroth dilution method).
Assay type: functional
Method in brief: as §1
With `Nc1ccc(S(=O)(=O)Nc2nccc(-n3cncn3)n2)cc1` the MIC was 512 mg/L (≈ 1610 µM). `Cc1ccc2c(ccn2-c2ccnc(NS(=O)(=O)c3ccc(N)cc3)n2)c1` was tested, and the MIC was 16 mg/L (≈ 42.2 µM). `CCCc1nccn1-c1ccnc(NS(=O)(=O)c2ccc(N)cc2)n1` showed an MIC of 8 mg/L (≈ 22.3 µM). For `Cc1nccn1-c1ccnc(NS(=O)(=O)c2ccc(N)cc2)n1`, the MIC was 256 mg/L (≈ 775 µM).

The compounds below were run on Candida albicans (assay: Antifungal activity against Candida albicans ATCC 90023 by two fold serial microbroth dilution method).
Assay type: functional
Method in brief: as §2
`CCCc1nccn1-c1ccnc(NS(=O)(=O)c2ccc(N)cc2)n1` showed an MIC of 4 mg/L (≈ 11.2 µM).

What follows are compounds tested on Escherichia coli (assay: Antibacterial activity against Escherichia coli ATCC 25922 by two fold serial microbroth dilution method).
Assay type: functional
Method in brief: as §1
`Nc1ccc(S(=O)(=O)Nc2nccc(-n3cncn3)n2)cc1` was tested, and the MIC was 256 mg/L (≈ 807 µM). Compound `Cc1ccc2c(ccn2-c2ccnc(NS(=O)(=O)c3ccc(N)cc3)n2)c1` has an MIC of 32 mg/L (≈ 84.3 µM). `CCCc1nccn1-c1ccnc(NS(=O)(=O)c2ccc(N)cc2)n1` gave an MIC of 128 mg/L (≈ 357 µM). `Cc1nccn1-c1ccnc(NS(=O)(=O)c2ccc(N)cc2)n1` was tested, and the MIC was 256 mg/L (≈ 775 µM).

Each compound was assayed on Staphylococcus aureus (assay: Antibacterial activity against methicillin-resistant Staphylococcus aureus by two fold serial microbroth dilution method).
Assay type: functional
Method in brief: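 Two-fold serial microbroth dilution in microdilution plates, run per CLSI, with clinical antibacterial drugs as positive controls. The MRSA strain was a drug-resistant clinical isolate from infected patients. MIC (μg/mL) was read as the lowest concentration giving complete inhibition of visible bacterial growth.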
`Nc1ccc(S(=O)(=O)Nc2nccc(-n3cncn3)n2)cc1` was tested, and the MIC was 128 mg/L (≈ 403 µM). `Cc1ccc2c(ccn2-c2ccnc(NS(=O)(=O)c3ccc(N)cc3)n2)c1` was tested, and the MIC was 4 mg/L (≈ 10.5 µM). Compound `CCCc1nccn1-c1ccnc(NS(=O)(=O)c2ccc(N)cc2)n1` has an MIC of 16 mg/L (≈ 44.6 µM). `Cc1nccn1-c1ccnc(NS(=O)(=O)c2ccc(N)cc2)n1` gave an MIC of 128 mg/L (≈ 387 µM).

Each compound was assayed on Aspergillus fumigatus (assay: Antifungal activity against Aspergillus fumigatus by two fold serial microbroth dilution method).
Assay type: functional
Method in brief: as §2
`Cc1ccc2c(ccn2-c2ccnc(NS(=O)(=O)c3ccc(N)cc3)n2)c1` gave an MIC of 2 to 8 mg/L (≈ 5.27 to 21.1 µM).

The compounds below were run on Pseudomonas aeruginosa (assay: Antibacterial activity against Pseudomonas aeruginosa ATCC 27853 by two fold serial microbroth dilution method).
Assay type: functional
Method in brief: as §1
`Nc1ccc(S(=O)(=O)Nc2nccc(-n3cncn3)n2)cc1` was tested, and the MIC was 32 mg/L (≈ 101 µM). `Cc1ccc2c(ccn2-c2ccnc(NS(=O)(=O)c3ccc(N)cc3)n2)c1` showed an MIC of 4 mg/L (≈ 10.5 µM). With `CCCc1nccn1-c1ccnc(NS(=O)(=O)c2ccc(N)cc2)n1` the MIC was 128 mg/L (≈ 357 µM). Work on `Cc1nccn1-c1ccnc(NS(=O)(=O)c2ccc(N)cc2)n1` yielded an MIC of 256 mg/L (≈ 775 µM).

Each compound was assayed on Staphylococcus aureus (assay: Antibacterial activity against Staphylococcus aureus ATCC 29213 by two fold serial microbroth dilution method).
Assay type: functional
Method in brief: as §1
`Nc1ccc(S(=O)(=O)Nc2nccc(-n3cncn3)n2)cc1` was tested, and the MIC was 64 mg/L (≈ 202 µM). With `Cc1ccc2c(ccn2-c2ccnc(NS(=O)(=O)c3ccc(N)cc3)n2)c1` the MIC was 16 mg/L (≈ 42.2 µM). Compound `CCCc1nccn1-c1ccnc(NS(=O)(=O)c2ccc(N)cc2)n1` has an MIC of 8 mg/L (≈ 22.3 µM). Work on `Cc1nccn1-c1ccnc(NS(=O)(=O)c2ccc(N)cc2)n1` yielded an MIC of 256 mg/L (≈ 775 µM).

What follows are compounds tested on Acinetobacter baumannii (assay: Antibacterial activity against Acinetobacter baumannii by two fold serial microbroth dilution method).
Assay type: functional
Method in brief: as §1
With `Nc1ccc(S(=O)(=O)Nc2nccc(-n3cncn3)n2)cc1` the MIC was 128 mg/L (≈ 403 µM). With `Cc1ccc2c(ccn2-c2ccnc(NS(=O)(=O)c3ccc(N)cc3)n2)c1` the MIC was 64 mg/L (≈ 169 µM). For `CCCc1nccn1-c1ccnc(NS(=O)(=O)c2ccc(N)cc2)n1`, the MIC was 32 mg/L (≈ 89.3 µM). With `Cc1nccn1-c1ccnc(NS(=O)(=O)c2ccc(N)cc2)n1` the MIC was 256 mg/L (≈ 775 µM).
